We go through five molecules from ChEMBL document CHEMBL1135162, “Synthesis and evaluation of N-substituted 1,4-oxazepanyl Sordaricins as selective fungal EF-2 inhibitors” (2002).

Molecules are shown by their SMILES. Converted amounts (≈) assume the structure as drawn. Where only a bound is given, the exact number is not on record here.

Common to all, as to type: functional
For test [1], the system named is Candida albicans. Put plainly: Tested for in vitro antifungal activity against Candida albicans ATCC 24433 in the presence of horse serum (20%). The method, boiled down:
(§1)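 RPMI1640 medium buffered at pH 7.0, with 20% horse serum added for the incubation. Microplates incubated at 35 °C. MIC is the lowest concentration giving 80% inhibition of fungal growth.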

Test [2] concerns Candida albicans. Kind of test: Tested for in vitro antifungal activity against Candida albicans SANK51486. An outline of the steps: (§2)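 Microplate growth assay in RPMI1640 medium buffered at pH 7.0, incubated at 35 °C. MIC is the lowest test-compound concentration that inhibits fungal growth by 80%.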
In test [3] the test system is Candida albicans. Kind of test: Tested for in vitro antifungal activity against Candida albicans TIMM3164. The method, boiled down:
as §2

For test [4], the system named is Aspergillus fumigatus. Put plainly: Tested for in vitro antifungal activity against Aspergillus fumigatus ATCC 26430. An outline of the steps:
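Mould grown in microplates in RPMI1640 buffered at pH 7.0, incubated at 30 °C. MIC is the lowest test-compound concentration that inhibits growth by 80%.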

Test [5] relates to Cryptococcus neoformans. Kind of test: Tested for in vitro antifungal activity against Cryptococcus neoformans TIMM1855. The method, boiled down: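 Yeast grown in microplates in yeast nitrogen base buffered at pH 7.0, incubated at 35 °C. MIC is the lowest concentration inhibiting growth by 80%.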
For test [6], the system named is Candida albicans. Put plainly: Tested for in vitro antifungal activity against Candida albicans ATCC 64550. An outline of the steps: as §2
For test [7], the system named is Candida albicans. Put plainly: Tested for in vitro antifungal activity against Candida albicans SANK51486 in the presence of horse serum (20%). The method, boiled down: as §1
The subject of test [8] is Candida albicans. Kind of test: Tested for in vitro antifungal activity against Candida albicans ATCC 24433. An outline of the steps:
as §2

The subject of test [9] is Candida parapsilosis. Kind of test: Tested for in vitro antifungal activity against Candida parapsilosis ATCC 90018. To be noted: Lodderomyces parapsilosis. An outline of the steps:
as §2

For test [10], the system named is Nakaseomyces glabratus. Put plainly: Tested for in vitro antifungal activity against Candida glabrata ATCC 90030. An outline of the steps: as §2
Test [11] has as its system Candida tropicalis. Put plainly: Tested for in vitro antifungal activity against Candida tropicalis ATCC750. An outline of the steps:
as §2

By MIC is commonly meant the smallest concentration in the dilution series that meets the test's criterion for growth inhibition. For the molecule `CO[C@H]1CN(Cc2ccc(SC)cc2)C[C@H](OCC23C[C@@H]4[C@H](C)CC[C@H]4C4(C=O)CC2C=C(C(C)C)C34C(=O)O)O[C@@H]1C` (stereo not given in full), the MIC in [1] is 4 µg/mL; in test [2], no more than 0.031 µg/mL; in [3], 0.063 µg/mL (≈ 0.103 µM); in [4] it was greater than 16 µg/mL; in [5] it was greater than 16 µg/mL; in test [6] it was 0.125 µg/mL (≈ 0.204 µM). Also, the MIC was 2 µg/mL in test [7]; 0.063 µg/mL (≈ 0.103 µM) in [8]; greater than 16 µg/mL in test [9]; 2 µg/mL (≈ 3.27 µM) in test [10]; 0.5 µg/mL (≈ 0.817 µM) in test [11].

In the case of `CO[C@H]1CN(Cc2ccc(Cl)cc2)C[C@H](OCC23C[C@@H]4[C@H](C)CC[C@H]4C4(C=O)CC2C=C(C(C)C)C34C(=O)O)O[C@@H]1C` (stereo not given in full), the MIC in [1] was 8 µg/mL; in test [2], no more than 0.063 µg/mL; in test [3] it was no more than 0.063 µg/mL; in test [4] it was greater than 32 µg/mL; in test [5], 4 µg/mL (≈ 6.66 µM); in test [6] it was no more than 0.063 µg/mL. For the same molecule, the MIC is 4 µg/mL in [7]; no more than 0.063 µg/mL in [8]; greater than 32 µg/mL in test [9]; 1 µg/mL (≈ 1.67 µM) in test [10]; 0.5 µg/mL (≈ 0.833 µM) in test [11].

In the case of `C=C(Cl)CN1C[C@H](OCC23C[C@@H]4[C@H](C)CC[C@H]4C4(C=O)CC2C=C(C(C)C)C34C(=O)O)O[C@H](C)[C@@H](OC)C1` (stereo not given in full), the MIC was 0.5 µg/mL in test [1]; 0.016 µg/mL (≈ 0.0291 µM) in test [2]; 0.031 µg/mL (≈ 0.0563 µM) in test [3]; greater than 16 µg/mL in test [4]; 0.125 µg/mL (≈ 0.227 µM) in test [5]; 0.031 µg/mL (≈ 0.0563 µM) in test [6]. In addition, the MIC in [7] is 0.5 µg/mL; in test [8] it was 0.031 µg/mL (≈ 0.0563 µM); in test [9], 16 µg/mL (≈ 29.1 µM); in test [10] it was 0.125 µg/mL (≈ 0.227 µM); in test [11], 0.25 µg/mL (≈ 0.454 µM).

In the case of `CC(C)C1=CC2CC3(C=O)[C@@H]4CC[C@@H](C)[C@H]4CC2(CSC2CCCCC2)C13C(=O)O` (stereo not given in full), the MIC in [1] is 8 µg/mL; in [2], no more than 0.016 µg/mL; in test [3], 0.063 µg/mL (≈ 0.146 µM); in test [4] it was greater than 8 µg/mL; in test [5], greater than 8 µg/mL; in [6] it was 0.125 µg/mL (≈ 0.29 µM). In addition, the MIC was 4 µg/mL in [7]; 0.031 µg/mL (≈ 0.072 µM) in test [8]; greater than 8 µg/mL in [9]; 0.031 µg/mL (≈ 0.072 µM) in test [10]; 2 µg/mL (≈ 4.64 µM) in test [11].

Turning to `CO[C@H]1CN(CC=C(Cl)Cl)C[C@H](OCC23C[C@@H]4[C@H](C)CC[C@H]4C4(C=O)CC2C=C(C(C)C)C34C(=O)O)O[C@@H]1C` (stereo not given in full), the MIC was 2 µg/mL in [1]; no more than 0.031 µg/mL in test [2]; no more than 0.031 µg/mL in [3]; greater than 16 µg/mL in test [4]; 8 µg/mL (≈ 13.7 µM) in test [5]; 0.063 µg/mL (≈ 0.108 µM) in test [6]. Besides, the MIC in test [7] is 1 µg/mL; in [8], no more than 0.031 µg/mL; in [9] it was greater than 16 µg/mL; in test [10], 1 µg/mL (≈ 1.71 µM); in [11], 0.5 µg/mL (≈ 0.855 µM).
